{"source": "ChEMBL document CHEMBL1135888", "about": "“Synthesis of new covalently bound kappa-carrageenan-AZT conjugates with improved anti-HIV activities” (J Med Chem, 2002)", "key": {"[1]": {"assay": "half life required for 50% hydrolysis of compound to AZT upon incubation in NHS", "format": "ADME, organism-based", "details": "human, NHS (human serum)", "method_in_brief": "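Incubation at 37 °C in normal human serum. Samples were quenched with ice-cold methanol, centrifuged and filtered, then run on HPLC at 267 nm. t1/2 is the time to 50% hydrolysis to AZT.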"}, "MT4 [2]": {"system": "MT4", "assay": "Concentration required to cause 50% death of uninfected MT-4 cells (expressed in AZT equivalent)", "format": "functional, Homo sapiens", "method_in_brief": "(§1)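 Uninfected MT-4 cells were exposed to compound. Growth was followed and viability measured by trypan blue exclusion, or as viability of mock-infected cells on day 5. CC50 is the concentration giving 50% cell death.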"}, "Homo sapiens": {"species_on_record": "Homo sapiens", "assay": "% Nucleoside derivatives released after 48 hr of hydrolysis at pH 7.2", "format": "functional", "method_in_brief": "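Incubation at 37 °C for 48 h in normal human serum (pH 7.2). Aliquots were quenched in ice-cold methanol and centrifuged, and supernatants were filtered. HPLC used a 20–100% solvent B gradient over 20 min with detection at 267 nm. Percent of AZT and succinate-AZT released was calculated from peak areas.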"}, "MT4 [3]": {"system": "MT4", "assay": "Concentration required to inhibit the cytopathicity of HIV-1 strain IIIB by 50% in MT-4 cells (expressed in AZT equivalent)", "format": "functional, cell-based", "details": "Homo sapiens", "method_in_brief": "(§2)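 MT-4 cells in RPMI 1640 with 10% heat-inactivated FCS, 2 mM L-glutamine, 0.1% bicarbonate and 20 µg/mL gentamicin were infected with HIV-1 IIIB before compound was added. Inhibition of virus-induced cytopathicity was read 5 days after infection.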"}, "MT4 [4]": {"system": "MT4", "assay": "Concentration required to inhibit the cytopathicity of HIV-1 strain BRU by 50% in MT-4 cells (expressed in AZT equivalent)", "format": "functional, cell-based", "details": "Homo sapiens", "method_in_brief": "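MT-4 cells (3 × 10⁵), cultured in RPMI/10% FCS, were pretreated with compound for 1 h at 37 °C. Cells were then infected with HIV-1 BRU (MOI 0.1 CCID/cell) for 1 h, washed three times and cultured 7 days with or without compound, with medium renewed on day 3. Cytopathicity was scored microscopically, in duplicate. Final DMSO was <2%, with DMSO-matched standard assays.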"}, "MT4 [5]": {"system": "MT4", "assay": "Concentration required to inhibit the cytopathicity of HIV-1 strain IIIB by 50% in MT-4 cells (expressed in k-carrageenan equivalent)", "format": "functional, cell-based", "details": "Homo sapiens", "method_in_brief": "as §2"}, "MT4 [6]": {"system": "MT4", "assay": "Concentration required to cause 50% death of uninfected MT-4 cells (expressed in k-carrageenan equivalent)", "format": "functional, Homo sapiens", "method_in_brief": "as §1"}}, "note": "Where “and” joins values, the source holds several entries; their conditions need not be identical. Equal entries are not always repeated.", "data": [{"smiles": "Cc1cn([C@H]2C[C@H](N=[N+]=[N-])[C@@H](COC(=O)CCC(=O)O)O2)c(=O)[nH]c1=O", "values": [{"measurement": "half-life", "setting": "[1]", "result": 25, "unit": "h"}, {"measurement": "CC50", "setting": "MT4 [2]", "result": "> 50000 nM and 130000 nM"}, {"measurement": "Release", "setting": "Homo sapiens", "result": 100, "unit": "%"}, {"measurement": "EC50", "setting": "MT4 [3]", "result": 65, "unit": "nM"}, {"measurement": "EC50", "setting": "MT4 [4]", "result": 15, "unit": "nM"}]}, {"smiles": "CO[C@H]1O[C@@H]2CO[C@@H]([C@H]1O)[C@H]2O[C@@H]1O[C@H](CO)[C@H](OS(=O)(=O)[O-])[C@H](O[C@H]2O[C@@H]3CO[C@@H]([C@H]2O)[C@H]3O[C@@H]2O[C@H](COC(=O)CCC(=O)OC[C@H]3O[C@@H](n4cc(C)c(=O)[nH]c4=O)C[C@@H]3N=[N+]=[N-])[C@H](OS(=O)(=O)[O-])[C@H](O[C@H]3O[C@@H]4CO[C@@H]([C@H]3O)[C@H]4O[C@@H]3O[C@H](CO)[C@H](OS(=O)(=O)[O-])[C@@H](O[C@H]4O[C@@H]5CO[C@@H]([C@H]4O)[C@H]5O[C@@H]4O[C@H](CO)[C@H](OS(=O)(=O)[O-])[C@H](O[C@H]5O[C@@H]6CO[C@@H]([C@H]5O)[C@H]6O[C@@H]5O[C@H](COC(=O)CCC(=O)OC[C@H]6O[C@@H](n7cc(C)c(=O)[nH]c7=O)C[C@@H]6N=[N+]=[N-])[C@H](OS(=O)(=O)[O-])[C@H](O[C@H]6O[C@@H]7CO[C@@H]([C@H]6O)[C@H]7O[C@@H]6O[C@H](CO)[C@H](OS(=O)(=O)[O-])[C@@H](O[C@H]7O[C@@H]8CO[C@@H]([C@H]7O)[C@H]8O[C@@H]7O[C@H](CO)[C@H](OS(=O)(=O)[O-])[C@H](O[C@H]8O[C@@H]9CO[C@@H]([C@H]8O)[C@H]9O[C@@H]8O[C@H](COC(=O)CCC(=O)OC[C@H]9O[C@@H](n%10cc(C)c(=O)[nH]c%10=O)C[C@@H]9N=[N+]=[N-])[C@H](OS(=O)(=O)[O-])[C@H](O[C@H]9O[C@@H]%10CO[C@@H]([C@H]9O)[C@H]%10O[C@@H]9O[C@H](CO)[C@H](OS(=O)(=O)[O-])[C@H](C)[C@H]9O)[C@H]8O)[C@H]7O)[C@H]6O)[C@H]5O)[C@H]4O)[C@H]3O)[C@H]2O)[C@H]1O.[Na+].[Na+].[Na+].[Na+].[Na+].[Na+].[Na+].[Na+].[Na+]", "values": [{"measurement": "EC50", "setting": "MT4 [5]", "result": 1.6, "unit": "µg/mL"}, {"measurement": "CC50", "setting": "MT4 [6]", "result": 300, "unit": "µg/mL"}, {"measurement": "CC50", "setting": "MT4 [6]; Homo sapiens, MT4, read-out: CC50", "result": 300, "unit": "µg/mL"}, {"measurement": "Release", "setting": "Homo sapiens", "result": 39, "unit": "%"}, {"measurement": "EC50", "setting": "MT4 [3]", "result": 109, "unit": "nM"}]}, {"smiles": "Cc1cn([C@H]2C[C@H](N=[N+]=[N-])[C@@H](CO)O2)c(=O)[nH]c1=O", "note": "[ZIDOVUDINE]", "values": [{"measurement": "CC50", "setting": "MT4 [2]", "result": "> 100000 nM and 42000 nM"}, {"measurement": "EC50", "setting": "MT4 [4]", "result": 25, "unit": "nM"}]}]}
